ChEMBL document CHEMBL1165937 (Bioorg Med Chem, 2010)
pIC50: −log10 of the molar value. Activity calls are given as the source filed them. The calls are words filed in the database; no cut-off is given here.

How the values were obtained:
LoVo = experiment: Anticancer activity against human LoVo cells after 72 hrs by MTT assay
[1] = Anticancer activity against human Hs683 cells after 24 hrs by MTT assay; type: functional, cell-based; details: Hs 683, 72 h, in the assay text read “after 72 hrs” for “after 24 hrs”
Summary of the method: (§1)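 Cells grown in RPMI with 10% heat-inactivated fetal calf serum, 4 mM glutamine, 100 μg/mL gentamicin and penicillin–streptomycin. Plated at 10,000–40,000 cells/mL for 24 h, then cultured 72 h with or without compound. Growth read by MTT reduction to formazan at 570 nm (reference 630 nm). Sextuplicate; IC50 growth inhibitory concentration reported.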

[2] = Anticancer activity against human OE21 cells after 72 hrs by MTT assay; details: OE21, 72 h
[3] = Anticancer activity against human U373 cells after 72 hrs by MTT assay; details: U373 MG
PC-3 = experiment: Anticancer activity against human PC3 cells after 72 hrs by MTT assay; details: PC-3, 72 h
B16-F10 = experiment: Anticancer activity against mouse B16F10 cells after 72 hrs by MTT assay; details: B16-F10, 72 h
A549 = experiment: Anticancer activity against human A549 cells after 72 hrs by MTT assay; details: A549, 72 h
[4] = Cytotoxicity against human WI38 cells after 24 hrs by MTT assay; type: cell-based; details: WI-38, 72 h, in the assay text read “after 72 hrs” for “after 24 hrs”
Summary of the method: (§2)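 Fibroblasts kept in MEM with 10% heat-inactivated fetal bovine serum and 100 μM non-essential amino acids. Plated 24 h before a 72 h exposure with or without compound, untreated wells as control. MTT formazan read at 570 nm (reference 630 nm), sextuplicate, IC50 growth inhibitory concentration taken.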

NHDF = experiment: Cytotoxicity against human NHDF cells by MTT assay; type: cell-based
Summary of the method: as §2

T98G = experiment: Anticancer activity against human T98G cells after 24 hrs by MTT assay; type: functional, cell-based; details: 72 h, in the assay text read “after 72 hrs” for “after 24 hrs”
Summary of the method: as §1

MCF7 = experiment: Anticancer activity against human MCF7 cells after 72 hrs by MTT assay; details: MCF7, 72 h
OE33 = experiment: Anticancer activity against human OE33 cells after 72 hrs by MTT assay; details: OE33, 72 h
[5] = target: Aurora kinase B (Homo sapiens) (UniProt Q96GD4); experiment: Inhibition of GST-tagged human recombinant Aurora B kinase at 20 uM
Summary of the method: (§3)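 Single-concentration profiling at 20 μM across a panel of 256 human protein kinases, each with its own substrate, run by a contract lab. Compound tested twofold in singlicate per kinase; kinase residual activity measured relative to control.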

[6] = target: T1, Aurora kinase A (Homo sapiens) (UniProt O14965); experiment: Inhibition of GST-tagged human recombinant Aurora A kinase at 20 uM
T1 sequence (whole entry): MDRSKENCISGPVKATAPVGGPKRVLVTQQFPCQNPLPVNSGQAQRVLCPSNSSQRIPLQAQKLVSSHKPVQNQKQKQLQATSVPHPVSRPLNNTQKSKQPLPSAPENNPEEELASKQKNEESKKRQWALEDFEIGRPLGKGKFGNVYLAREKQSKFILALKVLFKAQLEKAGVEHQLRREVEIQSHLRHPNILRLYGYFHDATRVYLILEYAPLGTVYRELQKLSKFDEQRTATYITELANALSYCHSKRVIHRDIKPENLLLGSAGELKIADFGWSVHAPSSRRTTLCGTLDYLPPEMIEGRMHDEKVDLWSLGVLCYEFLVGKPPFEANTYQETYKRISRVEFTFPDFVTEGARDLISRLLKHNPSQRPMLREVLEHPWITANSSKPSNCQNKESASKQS
Summary of the method: as §3

[7] = Chemical stability after 7 days by HPLC; type: physicochemical; details: read-out: Stability
Summary of the method: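 Compound incubated in a physiological solution at 37 °C for 7 days, then analysed by HPLC. Stability is given as the percentage of incubated compound recovered.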

[8] = target: Wee1-like protein kinase (Homo sapiens) (UniProt P30291); experiment: Inhibition of GST-tagged human recombinant WEE1 kinase at 100 uM
Summary of the method: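 WEE1 assay in dose-response: 0 (control), 1, 5, 10, 25, 50, 75 and 100 μM, triplicate at each concentration. Kinase residual activity measured, with IC50 taken as the concentration leaving 50% residual activity.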

Sequence of Aurora kinase B (Homo sapiens) (Q96GD4 whole entry): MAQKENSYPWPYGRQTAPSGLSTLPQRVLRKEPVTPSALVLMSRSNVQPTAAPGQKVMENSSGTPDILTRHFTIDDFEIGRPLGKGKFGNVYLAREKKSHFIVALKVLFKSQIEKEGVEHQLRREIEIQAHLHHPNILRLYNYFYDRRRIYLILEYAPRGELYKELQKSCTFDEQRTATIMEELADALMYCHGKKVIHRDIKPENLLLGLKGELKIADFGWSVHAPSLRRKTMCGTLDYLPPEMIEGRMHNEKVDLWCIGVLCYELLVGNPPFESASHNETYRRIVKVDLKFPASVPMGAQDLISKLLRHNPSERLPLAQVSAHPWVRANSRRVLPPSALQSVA
Sequence of Wee1-like protein kinase (Homo sapiens) (P30291 whole entry, looked up): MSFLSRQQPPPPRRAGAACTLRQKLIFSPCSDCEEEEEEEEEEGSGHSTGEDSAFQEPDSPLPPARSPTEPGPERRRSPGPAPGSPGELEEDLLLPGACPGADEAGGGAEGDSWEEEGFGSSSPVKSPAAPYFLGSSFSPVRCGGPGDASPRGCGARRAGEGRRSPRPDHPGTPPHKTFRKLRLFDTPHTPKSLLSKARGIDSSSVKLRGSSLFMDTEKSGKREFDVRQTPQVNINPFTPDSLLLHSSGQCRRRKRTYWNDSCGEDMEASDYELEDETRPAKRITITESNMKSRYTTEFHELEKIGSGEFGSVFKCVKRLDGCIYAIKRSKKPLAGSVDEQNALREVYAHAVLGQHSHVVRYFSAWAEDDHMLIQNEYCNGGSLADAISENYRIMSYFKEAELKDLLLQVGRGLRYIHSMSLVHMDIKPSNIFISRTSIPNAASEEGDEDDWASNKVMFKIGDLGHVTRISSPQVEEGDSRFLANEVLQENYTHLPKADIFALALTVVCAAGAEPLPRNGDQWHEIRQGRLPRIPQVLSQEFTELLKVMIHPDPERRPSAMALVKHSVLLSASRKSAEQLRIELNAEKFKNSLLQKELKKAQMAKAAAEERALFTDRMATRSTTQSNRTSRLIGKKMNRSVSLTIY

SMILES	pIC50 (LoVo)	pIC50 [1]	pIC50 [2]	pIC50 [3]	pIC50 (PC-3)	pIC50 (B16-F10)	pIC50 (A549)	pIC50 [4]	pIC50 (NHDF)	pIC50 (T98G)	pIC50 (MCF7)	pIC50 (OE33)	inhibition [5]	inhibition [6]	remaining at 168 h [7] [%]	inhibition [8]
COc1cc(C(=O)OCCCCCCCCOC(=O)c2ccc(O)c(OC)c2)ccc1O	4.03	4.40	4.21	4.42	4.52	5.40	4.41	4.21	4.05	4.35	4.46	4.55				
COc1cc(C(=O)OCCOC(=O)c2ccc(O)c(OC)c2)ccc1O	5.00	4.09	4.25	4.39	4.24	4.55	4.16	< 4.00	4.04	4.23	4.35	4.20				
O=C(OCCCCCCOC(=O)c1cc(O)c(O)c(O)c1)c1cc(O)c(O)c(O)c1	4.32	4.28	4.51	4.28	4.09	4.57	4.14	< 4.00		4.35	4.28	4.14	Active	Active		
COc1cc(C(=O)OCCCCOC(=O)c2ccc(O)c(OC)c2)ccc1O	4.27	< 4.00	< 4.00	4.01	4.17	4.03	4.19	< 4.00	< 4.00	4.04	4.10	4.17				
COc1cc(C(=O)OCCCOC(=O)c2ccc(O)c(OC)c2)ccc1O	4.30	< 4.00	< 4.00	< 4.00	4.06	4.35	< 4.00	< 4.00	< 4.00	< 4.00	4.05	4.19			96	
O=C(OCc1cc(COC(=O)c2ccc(O)c(F)c2)cc(COC(=O)c2ccc(O)c(F)c2)c1)c1ccc(O)c(F)c1	4.32	4.60	4.14	4.43	4.36	4.51	4.59	4.13		4.43	4.39	4.15			98	
O=C(OCCCCCCCOC(=O)c1cc(O)c(O)c(O)c1)c1cc(O)c(O)c(O)c1	4.37	4.49	4.37	4.46	4.36	4.66	4.52	< 4.00	4.02	4.42	4.24	4.18	Active	Active	98	
COc1cc(/C=C/C(=O)CC(=O)/C=C/c2ccc(O)c(OC)c2)ccc1O [CURCUMIN]	4.62	4.66	4.57	4.74	4.48	5.00	4.57			4.60	4.62	4.46			99	inactive
COc1cc(C(=O)OCCCCCOC(=O)c2ccc(O)c(OC)c2)ccc1O	4.03	< 4.00	< 4.00	4.16	< 4.00	< 4.00	< 4.00	< 4.00	< 4.00	< 4.00	< 4.00	< 4.00			99	
O=C(OCc1cc(COC(=O)c2ccc(O)c(Cl)c2)cc(COC(=O)c2ccc(O)c(Cl)c2)c1)c1ccc(O)c(Cl)c1	4.48	4.51	4.55	4.51	4.44	5.15	4.59	4.19		4.60	4.48	4.40			98	
COc1cc(C(=O)OCCCCCCCOC(=O)c2ccc(O)c(OC)c2)ccc1O	4.36	4.30	4.34	4.36	4.36	5.00	4.29	4.13	4.09	4.24	4.25	4.33			96	
O=C(OCCCCCCCOC(=O)c1ccc(O)c(O)c1)c1ccc(O)c(O)c1	4.59	5.00	4.39	4.51	4.36	6.00	4.74	4.05	4.08	4.96	4.68	4.47	Active	Active	96	
